High-throughput results (PubChem BioAssay)
CHT PAM: allosterically activates the human high affinity choline transporter; Q9GZV3; CHT-expressing cells, membrane potential dye, choline EC20; hits give high values; LV-AA mutant CHT in HEK293 cells; B-score at 10 µM; actives 0.49% (n = 310,000); AID 488977;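 active = initial fluorescence not abnormally high and integrated response B-score, plate-corrected, over 3 SD above library mean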
Target sequence (Q9GZV3 whole entry, looked up): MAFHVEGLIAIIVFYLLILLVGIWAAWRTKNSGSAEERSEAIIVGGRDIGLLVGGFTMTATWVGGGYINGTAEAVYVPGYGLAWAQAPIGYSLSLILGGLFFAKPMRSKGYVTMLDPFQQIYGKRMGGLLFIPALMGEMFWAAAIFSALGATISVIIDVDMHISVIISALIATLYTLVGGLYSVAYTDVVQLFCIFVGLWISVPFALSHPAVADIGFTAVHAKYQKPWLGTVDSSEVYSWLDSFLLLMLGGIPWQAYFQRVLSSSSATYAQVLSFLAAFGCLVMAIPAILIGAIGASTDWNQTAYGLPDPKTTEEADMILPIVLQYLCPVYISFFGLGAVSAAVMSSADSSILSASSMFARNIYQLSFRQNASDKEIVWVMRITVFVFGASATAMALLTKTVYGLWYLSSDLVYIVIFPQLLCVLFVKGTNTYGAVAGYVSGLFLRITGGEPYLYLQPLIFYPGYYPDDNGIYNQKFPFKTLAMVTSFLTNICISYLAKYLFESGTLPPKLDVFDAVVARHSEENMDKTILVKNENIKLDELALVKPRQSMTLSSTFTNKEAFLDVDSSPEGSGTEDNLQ
VIM-2 inh: inhibitors of Pseudomonas aeruginosa VIM-2 metallo-beta-lactamase; purified VIM-2, nitrocefin hydrolysis, epi-absorbance fluorescence; inhibition, % at 5.6 µM; actives 0.89% (n = 290,000);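 active = inhibition above the mean of all tested compounds plus 3 SD, cutoff set per screening run, cut at about 7.5% in these data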;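 note: red hydrolysis product quenches plate fluorescence so inhibitors raise well fluorescence; 0% = enzyme with DMSO and 100% = DMSO without enzyme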
TMEM16A inh: inhibitors of mouse TMEM16A calcium-activated chloride channel; Q8BHY3; HEK293 TMEM16A/YFP iodide influx fluorescence, ionomycin; normalized B-score (activity score, 25-100; higher = stronger inhibition) at 10 µM; actives 1.2% (n = 310,000);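 active = ratio plate-corrected score three or more library SD toward inhibition, starting fluorescence score within five deviations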;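 note: score derived from kinetic fluorescence span divided by baseline fluorescence per well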
IMP-1 inh: blocks Pseudomonas aeruginosa IMP-1 metallo-beta-lactamase. inhibition, % at 5.6 µM. purified IMP-1, nitrocefin hydrolysis, epi-absorbance fluorescence. actives 0.45% (n = 290,000). AID 1556;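 active = inhibition above the mean plus 3 SD of all compounds in the same screening run, cut at about 4.5% in these data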;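 note: 0% = IMP-1 with DMSO and 100% = DMSO wells lacking enzyme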
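System: purified IMP-1; amount: IMP-1 0.2 nM before substrate addition; compound: single dose, 5.6 µM; times: 25 °C, 15 min preincubation, 25 min reaction; signal: Epi-absorbance via hydrolysed-nitrocefin quenching of white-plate fluorescence, 480/530 nm, EDTA stop; benchmarks: DMSO with and without IMP-1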
CHT inh: human CHT choline transport inhibition; B-score at 10 µM; AID 488975; CHT-expressing cells, membrane potential dye, choline response; hits give low values; actives 0.86% (n = 310,000);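 active = B-score over 3 SD under the library average, and starting fluorescence ratio not unusually high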;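 note: choline stimulus applied at its EC90 after an EC20 pre-addition; B-score computed on integrated fluorescence ratio after choline addition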
TMEM16A act: activates or potentiates the mouse TMEM16A chloride channel; Q8BHY3; AID 623877; HEK293 TMEM16A/YFP-H148Q/I152L, iodide quench fluorescence; hits give low values; B-score at 10 µM; actives 0.3% (n = 340,000);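 active = fluorescence-ratio B-score plate-corrected deviation score at least 3 library SD below zero, with starting fluorescence score within 5 deviations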;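 note: channel opened by trigger with iodide after compound preincubation; score built on the fluorescence ratio of max minus min over baseline; more negative score means more quench and so TMEM16A activation or potentiation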
CHT act confirm: confirmation of human choline transporter (CHT) activators; AID 504833; CHT-expressing cells, membrane potential dye fluorescence (FDSS); % of choline EC20–EC90 response window; HEK293 expressing CHT LV-AA mutant; choline added at its EC20; activation, % at 10 µM; actives 91% (n = 2,500); shares compounds with CHT PAM;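 active = primary screen active, with duplicate mean activation above negative control mean plus 3 SD, cut at about 11% in these data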
HEK293 MP dye: activity in parental HEK293 cells lacking CHT; shares compounds with CHT PAM; actives 62% (n = 2,500); membrane potential dye fluorescence (FDSS); measured after EC20 choline addition; AID 623908; ratio readout change at 10 µM, hits read low;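 active = duplicate-averaged ratio beyond 3 SD from buffer wells, up or down, though filed actives are nearly all decreases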
TMEM16A reconf: reconfirmed blocker of mouse TMEM16A calcium-activated chloride channel. actives 39% (n = 2,300). shares compounds with TMEM16A inh. HEK293 TMEM16A/YFP-H148Q, iodide quench fluorescence; ionomycin added to raise cell calcium. inhibition, % at 10 µM;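 active = mean duplicate percent inhibition, scaled so buffer wells are 0 and the reference blocker 100, over three buffer SD above buffer mean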
HEK293 Ca mobil: calcium mobilization counter-screen hit for TMEM16A inhibitor series; calcium response (% of ionomycin), % at 10 µM; AID 652231; shares compounds with TMEM16A inh; actives 2% (n = 2,300); TMEM16A/YFP HEK293, Fluo4 calcium mobilization;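 active = duplicate-averaged calcium signal over 20% of the ionomycin maximum, relative to buffer baseline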;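 note: each well's signal is peak minus trough fluorescence divided by its pre-addition baseline; 0% = buffer wells and 100% = ionomycin wells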
YFP-HEK293 quench: parental YFP-HEK293 iodide quench counter-screen activity | shares compounds with TMEM16A inh | ionomycin | YFP ratio F(max-min)/F0 at 10 µM | 2,300 tested, under 10 active;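 active = yellow fluorescent protein signal ratio exceeding the buffer control mean by over 5 SD of those controls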;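 note: ratio is mean of duplicate wells from kinetic YFP trace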
ClC-1 rat inh: selectivity of TMEM16A inhibitors: inhibition of rat ClC-1 chloride channel. CHO ClC-1-YFP, iodide influx fluorescence quench; iodide control reads 0, buffer control 100. 2,300 tested, under 10 active. ratio percent, % at 10 µM. shares compounds with TMEM16A inh;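 active = duplicate-mean ratio percent above the mean of iodide-only control wells, which defines zero, plus 5 of their SD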;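 note: higher percent means stronger block of ClC-1 iodide influx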
* hit, by the source's call; i = inactive; x = not tested or not shown. Rows were chosen to be rich in hits. Some 3.4% of all compounds tested hit in one or more screens of this group.

SMILES	CHT PAM	VIM-2 inh	TMEM16A inh	IMP-1 inh	CHT inh	TMEM16A act	CHT act confirm	HEK293 MP dye	TMEM16A reconf	HEK293 Ca mobil	YFP-HEK293 quench	ClC-1 rat inh
O=C(c1ccc(F)cc1)n1ccc(-c2cnc(-c3ccccc3)s2)n1	i	-1	i	-1	i	i	x	x	x	x	x	x
OC1Cc2ccccc2C1Nc1cccc(C(F)(F)F)c1 (configuration not stated)	x	x	x	x	x	i	x	x	x	x	x	x
Cc1cc(C)cc(C(=O)Nc2ccc(N3CCN(C(=O)c4ccco4)CC3)cc2)c1	i	-1	i	-1	i	i	x	x	x	x	x	x
COC(=O)Cc1cc(=O)n2c(nc3ccccc32)[nH]1	i	-3	i	-3	i	i	x	x	x	x	x	x
Cc1ccc(C(c2nnnn2C2CCCCC2)N(C)C2CCCCC2)cc1 (configuration not stated)	i	0	25*	-2	i	i	6	i	i	i	-1.1	-8
COC(=O)[C@]1(C)N[C@H](CN(C)S(=O)(=O)c2ccccc2)[C@@H]2C(=O)N(Cc3ccccc3)C(=O)[C@@H]21	x	x	x	x	x	i	x	x	x	x	x	x
COc1ccc(/C=C2/CCC(CN3CCOCC3)C2=O)cc1 (configuration not stated)	x	x	x	x	x	i	x	x	x	x	x	x
CCOc1ccc(Cc2c(Cl)nc(SC)nc2N(C)C)cc1	6.4*	-1	25*	-5	i	i	28*	i	i	i	-1.3	-12
Cc1sc2nc(SCc3ccc(C(=O)O)cc3)n(Cc3ccco3)c(=O)c2c1C	6.7*	-1	25*	-2	i	i	32*	i	30%*	i	-1	-24
N#C/C(=N\Nc1c(Cl)cccc1Cl)C(=O)NN	12*	-3	25*	-3	i	i	19*	-40*	i	i	-0.87	-12
[O-][N+](=C(c1ccccc1)c1ccccc1)c1ccccc1	x	x	x	x	x	i	x	x	x	x	x	x
CCN(CC)S(=O)(=O)c1cc(C(=O)OCC(=O)Nc2cccc(S(=O)(=O)N(C)C)c2)ccc1F	15*	-3	25*	-2	i	i	22*	i	i	i	-1.1	5
CCOC(=O)N1CCC(N2Cc3cccc(C(=O)NCC4CCN(CC(C)C)C4)c3C2=O)CC1 (configuration not stated)	6.3*	-3	100*	0	i	i	53*	-34*	i	i	-1.3	-6
CCCc1nnc(NC(=O)C(CC)OC(=O)c2cc(C)nc3ccccc23)s1 (configuration not stated)	6.3*	-1	100*	0	i	i	22*	i	i	i	-1.1	-16
CCn1cc(C(=O)OCC(=O)OC2CC(C)CCC2C(C)C)c(=O)c2ccc(C)nc21 (configuration not stated)	i	-5	25*	-9	i	i	31*	i	i	i	-1.3	-10
O=C(Nc1ccccc1F)C1CCCN1S(=O)(=O)c1ccc(Cl)cc1 (configuration not stated)	x	x	x	x	x	i	x	x	x	x	x	x
CCN(CC)CCNC1=NCCn2c1cc1cc(OC)ccc12	8.2*	1	25*	-3	i	i	60*	-51*	i	i	-0.98	-12
CN(Cc1ccccc1)S(=O)(=O)c1ccc2c(c1)CCC(=O)N2	i	-1	i	-2	i	i	x	x	x	x	x	x
Cc1oc(-c2ccccc2F)nc1CS(=O)CC(=O)NC1CCCC1 (configuration not stated)	i	-1	i	1	i	i	x	x	x	x	x	x
Cc1ccc(C(=O)Nc2ncn[nH]2)cc1	i	-4	i	-1	i	i	x	x	x	x	x	x
Cc1cc(C(=O)Nc2cccc(C)c2C)c2ccccc2n1	i	0	i	-1	i	i	x	x	x	x	x	x
CCOC(=O)c1c(NC(=O)CSc2nc3ccccc3o2)sc(C(C)=O)c1C	9.1*	-2	100*	-2	i	i	12*	i	22%*	i	-1.1	-3
Cc1ccc(C2(C)NC(=O)N(CC(=O)Nc3ccccc3C(=O)NC3CCCC3)C2=O)cc1 (configuration not stated)	i	x	i	x	i	i	x	x	x	x	x	x
CCN1/C(=C/C=C/C=C/C=C/c2sc3ccccc3[n+]2CC)Sc2ccccc21	9.6*	-3	i	0	i	i	29*	-35*	45%*	i	-0.88	-18
Cc1cccc2nc(-c3cccnc3)c(Nc3ccccc3)n12	12*	0	100*	-2	i	i	28*	-29*	35%*	i	-0.98	-26
O=C(CSc1nc(-c2ccccc2)cc(=O)[nH]1)Nc1ccc(F)c(F)c1	i	-2	i	-3	i	i	x	x	x	x	x	x
CCc1c(-c2ccccc2)nc2sc3c(c2c1N)CCCC3	i	-1	i	-2	i	i	x	x	x	x	x	x
O=C(CC1C=Cc2ccccc2N1C(=O)c1ccccc1)c1ccccc1 (configuration not stated)	10*	-2	100*	-3	i	i	26*	i	20%*	i	-1.1	-2
c1ccc(C[n+]2cccc3c4ccccc4ccc32)cc1	6.4*	-4	25*	-2	i	i	77*	-75*	i	i	-1.1	-2
